Measured values gathered from unrelated publications.
Compare with care: the assays were run in different laboratories.
Sample: plasma

| SMILES | host | route | dose | notes | measurement | result |
| --- | --- | --- | --- | --- | --- | --- |
| CC(=O)c1c(C)c2cnc(Nc3ccc(N4CCNCC4)cn3)nc2n(C2CCCC2)c1=O | male Sprague-Dawley rat | intravenous | 5 mg/kg |  | MRT | 2.5 h |
| COc1ccc(-c2coc3cc(O)cc(O)c3c2=O)cc1 | rat | intravenous | 2 mg/kg |  | MRT | 0.27 h |
| Nc1ccn([C@@H]2O[C@H](CO)[C@@H](O)C2(F)F)c(=O)n1 | male Sprague-Dawley rat | intravenous | 5 mg/kg |  | MRT(0-inf) | 0.13 h |
| CC[C@@H]([C@H](C)O)n1ncn(-c2ccc(N3CCN(c4ccc(OC[C@@H]5CO[C@@](Cn6cncn6)(c6ccc(F)cc6F)C5)cc4)CC3)cc2)c1=O | Sprague-Dawley rat | oral | 40 mg/kg |  | MRT(0-t) | 10.3 h |
| O=C1CCC(N2Cc3cc(C4CCN(Cc5ccccc5)CC4)ccc3C2=O)C(=O)N1 (stereo not drawn) | male Sprague-Dawley rat | intravenous | 1 mg/kg |  | MRT(0-inf) | 4.13 h |
| COc1nc(-c2cccc(-c3ccccc3)c2C)ccc1CNCCNC(=O)CCCCCCCCCCC(=O)N1CCN(CCNC(=O)c2cc3c(=O)n4cccc(C)c4nc3n(CCc3cccs3)c2=N)CC1 | male Sprague-Dawley rat | intravenous | 2 mg/kg |  | MRT(0-inf) | 5.1 h |
| CONC(=O)c1cccc2c1cc(C)n2-c1nc2c(c(NCc3ccccc3)n1)CCCN2 | male Sprague-Dawley rat | intravenous | 1 mg/kg | single dose | MRT | 3.6 h |
| C[C@H]1Oc2cc(cnc2N)-c2c(nn(C)c2C#N)CN(C)C(=O)c2ccc(F)cc21 | male Sprague-Dawley rat | oral | 5 mg/kg | single dose | MRT(0-t) | 6.6 h |
| COc1ccc(N(Cc2csc(-c3ccccc3)n2)C(=O)CCCCCC(=O)NO)cc1 | female Sprague-Dawley rat | intravenous | 5 mg/kg |  | MRT | 0.39 h |
| C[C@H]1[C@@H](O)O[C@@H]2O[C@@]3(C)CC[C@H]4[C@H](C)CC[C@@H]1[C@@]24OO3 | male Sprague-Dawley rat | oral | 10 mg/kg |  | MRT(0-t) | 1.56 h |
| COc1cc(-c2cc(C(C)=O)n3ccccc23)c(OC)cc1Cn1ccnc1 | male Sprague-Dawley rat | oral | 5 mg/kg |  | MRT(0-t) | 1.73 h |
| C[C@@]12C[C@@]3(O)O[C@@H](O1)[C@]1(COC(=O)c4ccccc4)[C@H]3C[C@@]12O[C@@H]1O[C@H](CO)[C@@H](O)[C@H](O)[C@H]1O | male Sprague-Dawley rat | oral | 80 mg/kg |  | MRT(0-t) | 5.13 h |
| Cn1c(=O)c2[nH]cnc2n(C)c1=O | male Sprague-Dawley rat | intravenous | 22.5 mg/kg |  | MRT(0-inf) | 3.69 h |
| CCOc1c([C@H](C)n2nc(C)c3c(N)ncnc32)cc(Cl)c(F)c1[C@@H]1CNC(=O)C1 | male Sprague-Dawley rat | oral | 2 mg/kg | single dose | MRT(0-inf) | 8.49 h |
| C=CC(=O)N1CCC([C@@H]2CCNc3c(C(N)=O)c(-c4ccc(Oc5ccccc5)cc4)nn32)CC1 | Sprague-Dawley rat | oral | 16 mg/kg |  | MRT(0-t) | 3.81 h |
